This is a sample that favours compounds with a hit; in the whole collection about 1.6% have one here.
GSTO1 counter – inhibitors of recombinant GSTO1, primary screen, counter-screen for RBBP9 inhibitor project, biochemical, fluorescence polarization. activity-based probe fluorescence polarization. AID 1974, 2009. actives 1.1% (n = 300,000). inhibition, % at 5.96 µM;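 active = inhibition above the campaign mean inhibition plus 3 SD, cut at about 35% in these data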;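 also: 0% = GSTO1-1 with DMSO and 100% = wells lacking GSTO1-1 enzyme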
Target sequence (P78417 whole entry, looked up): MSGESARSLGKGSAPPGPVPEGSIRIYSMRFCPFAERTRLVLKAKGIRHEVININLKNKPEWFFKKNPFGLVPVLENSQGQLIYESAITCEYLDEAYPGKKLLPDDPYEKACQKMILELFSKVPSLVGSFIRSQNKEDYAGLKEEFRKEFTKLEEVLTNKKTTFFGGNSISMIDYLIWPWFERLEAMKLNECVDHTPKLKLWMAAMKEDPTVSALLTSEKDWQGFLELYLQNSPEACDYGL
UCH37 inh – inhibitors of human UCH37 deubiquitinase, primary screen, biochemical, Ub-AMC cleavage, fluorescence; Ubiquitin carboxyl-terminal hydrolase isozyme L5 (Homo sapiens), Q9Y5K5; actives 0.33% (n = 330,000); purified proteasome/UCH37; inhibition, % (concentration not given with the values);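 active = mean inhibition over replicate wells above about 20%, limit read from the data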;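 also: 0% = compound-free wells with enzyme and 100% = wells lacking proteasome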
Target sequence (Q9Y5K5 whole entry, looked up): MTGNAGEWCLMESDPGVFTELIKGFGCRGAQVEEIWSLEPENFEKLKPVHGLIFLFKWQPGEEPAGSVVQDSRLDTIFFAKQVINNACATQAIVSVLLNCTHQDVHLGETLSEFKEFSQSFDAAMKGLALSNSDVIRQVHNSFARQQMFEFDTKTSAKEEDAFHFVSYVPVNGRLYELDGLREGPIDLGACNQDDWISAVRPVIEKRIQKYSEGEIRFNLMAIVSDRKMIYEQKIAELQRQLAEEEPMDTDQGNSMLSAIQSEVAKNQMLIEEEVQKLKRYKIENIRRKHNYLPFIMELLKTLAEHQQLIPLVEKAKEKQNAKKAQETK
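Material: Human UCH37 enzyme supplied as purified proteasome complex | Schedule: 30 min compound-proteasome preincubation then 25 min substrate reaction, room temperature | Detection: AMC fluorescence from Ub-AMC cleavage, excitation 355 nm, emission 460 nm | Benchmarks: Wells without proteasome as full block, compound-free enzyme plus substrate as uninhibited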
PAD4 FP inh – human PAD4 inhibitors, primary screen, biochemical, fluorescence polarization, 1536-well format. Protein-arginine deiminase type-4 (Homo sapiens), Q9UM07. recombinant PAD4, RCA probe fluorescence polarization. inhibition, % at 6.36 µM. actives 0.41% (n = 330,000). AID 485272, 2010;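 active = percent inhibition above a cutoff equal to the mean of all tested compounds plus 3 SD, cut at about 15% in these data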;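 also: 0% = PAD4 with RCA probe and DMSO and 100% = probe without PAD4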
Fh CTSL1 inh – Fasciola hepatica cathepsin L1 inhibitors, primary screen, counter-screen for PFM18AAP inhibitor project, biochemical, QFRET, fluorogenic peptide substrate; recombinant F. hepatica cathepsin L1, Z-Leu-Arg-MCA fluorescence; inhibition, % at 5.96 µM; actives 0.49% (n = 300,000); AID 1906, 2009;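 active = inhibition above the mean of all tested compounds plus 3 SD, set per screening campaign, cut at about 17% in these data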;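 also: 0% = plate median of test compound wells and 100% = 1 µM Z-Phe-Ala-diazomethylketone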
HKDC1 inh – HKDC1 hexokinase inhibitors, primary screen, biochemical, fluorescence, uHTS; Q2TB90; recombinant HKDC1, G6PDH/diaphorase resazurin coupled fluorescence; inhibition, % at 20 µM; actives 0.16% (n = 340,000);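 active = inhibition above about 35% when tested at 20 µM, limit read from the data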;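 also: plate controls were DMSO wells with enzyme for no effect and DMSO wells lacking enzyme for full effect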
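Incubation: 90 min at room temperature in dark / Material: recombinant HKDC1 (HK5) hexokinase enzyme, produced in-house / Quantity: enzyme 5 µg/mL final / Compound: one dose of 20 µM, 1% DMSO / Reagent: glucose and ATP substrates / Buffer or medium: Tris pH 8.0 buffer with MgCl2, Tween-20, BSA, BME / Technique: resorufin fluorescence at 613 nm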
TDP2 inh – human TDP2 enzyme inhibitors, primary screen, biochemical, epi absorbance, recombinant enzyme | Tyrosyl-DNA phosphodiesterase 2 (Homo sapiens), O95551 | T5PNP hydrolysis, p-nitrophenol absorbance 415 nm | inhibition, % at 12.8 µM | actives 0.34% (n = 370,000);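 active = inhibition above the mean of all tested compounds plus 3 SD, set per campaign, cut at about 25% in these data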;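 also: 0% = DMSO with enzyme and 100% = buffer with substrate but no TDP2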
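Assay system: Recombinant human TDP2 | Quantity: 120 nM TDP2 per well | Incubation: 2 h at 37 °C | Signal: Epi absorbance | Evaluation: Percent inhibition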
PAD4 confirm – human PAD4 inhibitors, confirmation, biochemical, fluorescence polarization. inhibition, % at 6.36 µM. shares compounds with PAD4 FP inh. recombinant PAD4, RCA probe fluorescence polarization. actives 28% (n = 1,200). AID 488796, 2010;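 active = mean inhibition across replicates above the hit cutoff set by the earlier primary screen, cut at about 15% in these data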;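 also: inhibitors block active-site labeling by the probe so polarization falls; 0% = PAD4 with probe and DMSO and 100% = probe without PAD4 enzyme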
* hit, by the source's call; nt = not tested or not shown.

SMILES | GSTO1 counter | UCH37 inh | PAD4 FP inh | Fh CTSL1 inh | HKDC1 inh | TDP2 inh | PAD4 confirm
CCn1c(CSc2nnc(-c3ccoc3C)n2C)nc2cc(S(=O)(=O)N(C)C)ccc21 | -5 | -2 | 32* | -3 | -4 | 4 | 15
CSc1ccc(C=NN2CCN(Cc3ccc(Cl)cc3)CC2)cc1 | nt | 4 | nt | nt | nt | nt | nt
CCSc1c([N+](=O)[O-])c(=O)n(-c2ccccc2)c2ccccc12 | -8 | 5 | 23* | 4 | 9 | -7 | 21*
CCOC(=O)c1c(N2C(=O)CC(Sc3ccccc3C(=O)O)C2=O)sc(C)c1C (centres undefined) | 4 | 2 | 17* | -2 | -2 | -8 | 15
O=C(CSc1ccccn1)Nc1ccc2c(c1)C(=O)c1ccccc1C2=O | 21 | 8 | -1 | 9 | 15 | 0 | nt
Cc1ccc(S(=O)(=O)NN=C2CC(c3ccccc3)Oc3ccccc32)cc1 (centres undefined) | nt | 2 | nt | nt | nt | nt | nt
O=C(NN=Cc1ccc(OCc2ccccc2)cc1)c1cc[n+](Cc2ccccc2)cc1 | nt | 5 | nt | nt | nt | nt | nt
CCCCc1ccc(C(C)=NNc2cc(N3CCOCC3)nc(C)n2)cc1 | nt | 0 | nt | nt | nt | nt | nt
CCc1ccc(C(=O)Cn2ncc(Cl)c(Cl)c2=O)cc1 | 21 | -3 | 6 | 2 | 10 | 10 | nt
COc1ccc(N2C(=O)CSC23C(=O)Nc2ccccc23)cc1 (centres undefined) | -3 | 4 | 16* | -1 | -1 | 2 | 14
S=c1[nH]nc(-c2ccccc2)n1N=Cc1ccc(Cl)cc1 | nt | 8 | nt | nt | nt | nt | nt
COC(=O)CCC(=O)OC1(C)C(=O)C=C2C=C(C3CC3)N(CCc3c[nH]c4ccccc34)C=C2C1=O (centres undefined) | 28 | 3 | 11 | -11 | 24 | 11 | nt
Cc1nccn1CC(=O)NN=Cc1cccc(O)c1 | nt | 0 | nt | nt | nt | nt | nt
CCCCS(=O)(=O)/C=C\C1C2C=CC(C2)C1S(=O)(=O)CCCC (centres undefined) | 1 | 5 | -3 | -1 | -8 | 3 | nt
O=C(CSCc1ccccc1Cl)NCCSc1ccccn1 | 7 | 2 | 16* | 8 | 10 | 1 | 1
COCCn1c(C)c(C)c(S(=O)(=O)c2ccccc2)c1N | 13 | 4 | 28* | -7 | -7 | -5 | -3
COCc1c(C(=O)NN=CC2CC=CCC2)nnn1-c1nonc1N (centres undefined) | nt | 2 | nt | nt | nt | nt | nt
Cc1cc(Cl)ccc1OCC(=O)OCC(=O)c1c(N)n(C)c(=O)n(C)c1=O | nt | 2 | 27* | nt | -3 | 0 | 6
CCN1C=C(Cc2ccccc2C)C2=C(C1)C(c1ccccc1C)C(C#N)=C(N)O2 (centres undefined) | -8 | -6 | 17* | 1 | 7 | 2 | 7
Cc1cccc(NC(=S)Nc2ccc(N3CCOCC3)cc2)c1C | 6 | 1 | 23* | -3 | 18 | 19 | 3
CCc1nnc(N/N=C/c2c(C)[nH]c3ccccc23)n1N | 52* | nt | 30* | 3 | 15 | 59* | 7
COc1ccc(C2=CC(c3ccc(OC)c(OC)c3)NC(=S)N2)cc1 (centres undefined) | -4 | -13 | 49* | -2 | 0 | 3 | 56*
CC(=NNC(=S)N1CCCCC1)c1ccccn1 | nt | nt | nt | nt | nt | 6 | nt
C=CCNC(=O)C(=O)NCC1CCCN1S(=O)(=O)c1cccs1 (centres undefined) | 5 | 2 | 27* | -2 | -3 | 8 | 10
CCOc1ccc(C(=O)NN=Cc2ccc(SC)cc2)cc1 | nt | 6 | nt | nt | nt | nt | nt
SMILES | GSTO1 counter | UCH37 inh | PAD4 FP inh | Fh CTSL1 inh | HKDC1 inh | TDP2 inh | PAD4 confirm
CC(C)c1ccc(/C=N/n2nnnc2Nc2ccccc2)cc1 | 2 | nt | 15* | -1 | -5 | 1 | 6
C#CCOCCOCCOCCNc1nc(N2CCN(C(=O)[C@H](CCCCN)n3cc([C@@H](N)C(C)CC)nn3)CC2)nc(N2CCN(C(=O)[C@H](Cc3cc4ccccc4[nH]3)n3cc([C@@H](N)CC(C)C)nn3)CC2)n1 (some centres undefined) | -3 | 2 | 16* | 6 | 4 | nt | 4
CC1(C)c2ccccc2N2CCC(=O)NC21/C=C/c1ccco1 (centres undefined) | 4 | 3 | 17* | 2 | -6 | 7 | -3
COC(=O)c1cccc(NC(=O)CCc2c(C)noc2C)c1 | nt | 0 | 31* | nt | 2 | -6 | 0
CC(=NNC(=O)COc1ccc(C#N)cc1)c1ccc(N2CCOCC2)cc1 | nt | -8 | nt | nt | nt | nt | nt
Cc1cc(C)nc(N(C#N)CC(=O)N(c2ccccc2)C(C)C)n1 | 6 | 3 | 6 | 0 | -1 | 8 | nt
CCCCOc1ccccc1NC(=O)CC1Nc2ccccc2NC1=O (centres undefined) | -11 | -1 | 23* | 0 | -1 | -13 | -4
Cc1cc(C(=O)NN=Cc2ccc(C)o2)c2ccccc2n1 | nt | 9 | nt | nt | nt | nt | nt
Cc1cc(=O)[nH]c(NN=Cc2ccc(OC(=O)c3cccnc3)cc2)n1 | nt | 7 | nt | nt | nt | nt | nt
CC[n+]1c(/C=C/Nc2ccccc2)oc2ccccc21 | -1 | 9 | -5 | 3 | 1 | 1 | nt
Cc1ccc(C=NNC(=O)Cn2nnc3ccccc32)o1 | nt | 6 | nt | nt | nt | nt | nt
CC1=NN(c2ccccc2)C(=O)/C1=C\C=C\c1ccccc1 | 18 | nt | -1 | -3 | 23 | 2 | nt
CCc1cccc(NS(=O)(=O)c2ccc3c(c2)CCC(=O)N3)c1 | 2 | 2 | 16* | -2 | -1 | 1 | -4
Cc1ccccc1C1CC(=O)Oc2cc(O)ccc21 (centres undefined) | nt | 2 | 82* | nt | 4 | nt | 78*
Cc1cccc(NC(=O)COC(=O)COc2ccc3c(c2)CCC3)c1 | nt | 4 | -5 | nt | -1 | -1 | nt
CCN(CC)C(=O)c1cccc2nc3ccccc3nc12 | 6 | 9 | 1 | -4 | -3 | -3 | nt
CCOC(=O)c1c(-c2ccc(OC)cc2)csc1NC(=O)CSc1ccccc1 | -2 | 2 | 20* | 2 | 2 | 0 | -2
CCCCC1OC23CCCCC2C(C#N)(C#N)C1(C#N)C(=N)O3 (centres undefined) | 7 | -11 | 25* | 0 | 19 | 2 | 17*
N#Cc1cccc(NS(=O)(=O)c2ccccc2Cl)c1 | nt | 3 | 22* | nt | 0 | 3 | 1
CC(C)Cn1c(N)c(C(=O)COC(=O)Cc2cccs2)c(=O)n(C)c1=O | 0 | 2 | 46* | 2 | -8 | 7 | 2
CC(=NOCC(=O)Nn1c(=O)[nH]c2ccccc2c1=O)c1ccccc1 | nt | -4 | nt | nt | nt | nt | nt
O=C(OCC(=O)N1CCN(C(=O)c2ccco2)CC1)c1cc(-c2ccc(F)cc2)nc2ccccc12 | 3 | -63 | -1 | -4 | 0 | -7 | nt
CCc1cc(SC#N)cc(CC)c1NC(=O)CCl | 71* | 6 | 16* | 7 | -3 | -5 | -4
CCCCCC1=CCCC1=NNC(=O)c1ccc2c(c1)OCO2 | nt | 1 | nt | nt | nt | nt | nt
Cc1cc(-c2ccc(C=Nn3cnnc3)o2)c([N+](=O)[O-])cc1C | nt | 9 | nt | nt | nt | nt | nt
O=C(O)c1cccc(-n2sc3ccccc3c2=O)c1 | nt | -1 | 56* | nt | 5 | -8 | 46*
